Compound activity deposited in PubChem by Columbia University Molecular Screening Center.
Insulin prom act – TRM-6 insulin promoter activation; actives 0.81% (n = 130,000); TRM-6 cells, insulin promoter eGFP reporter, imaging; plate-scaled: unstimulated 0, stimulated control 100; activation, % at 2 µM;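 active = activation at 2 µM above a set limit, confirmed on inspection of the cell images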;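 note: share of cells whose green reporter signal exceeds an intensity cutoff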
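System: human fetal islet-derived TRM-6 cells with tamoxifen-inducible insulin promoter–eGFP reporter; input: seeding density of 1,000 cells per well; buffer or medium: Low-glucose (5.5 mM) medium with tamoxifen; incubation: compound exposure 48 h, 37 °C; measured by: high-content imaging of fixed cells with Hoechst nuclear stain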
The depositor's hits bear a star. Only a selection was taken, and hits are over-represented in it overall.

SMILES | Insulin prom act
Cc1cc(C)c2cc(CN(Cc3cccnc3)C(=O)c3ccc(F)cc3)c(Cl)nc2c1 | 130*
COc1ccc(N2CCN(S(=O)(=O)c3cccs3)CC2)cc1 | 500*
CC(=O)Nc1cccc(OCC(=O)NS(=O)(=O)c2ccc(Cl)cc2)c1 | 6
CN(C)c1ccc(/C=N/NC(=O)C(=O)/C=C2\NC3(CCCC3)Cc3ccccc32)cc1 | -8
Oc1ccc(-c2csc(-c3ccccc3)n2)cc1O | 7
Clc1ccc(OCc2nn3c(-c4ccccc4)nnc3s2)c(Cl)c1 | -8
COc1ccc(NC(=O)c2ccc(COc3ccccc3)o2)cc1 | -5
O=C(Cn1cc[n+](Cc2ccccc2)c1)c1ccc([N+](=O)[O-])cc1 | 0
COc1ccc(NC(=O)CSc2ccc3nnc(-c4cccnc4)n3n2)c(OC)c1 | -3
Cc1cc(C(F)(F)F)nn1CC(=O)NCc1cccs1 | -7
CCCCN1C(=O)/C(=C/C=C2\SCCN2C)SC1=S | 408*
OC(CSc1ccc(F)cc1)CN1CCN(c2ccccc2)CC1 (stereo not drawn) | 118*
CCOc1nc(NC2CCCCC2)nc(NC(C)(C)C)n1 | -77
CCOC(=O)/C(C#N)=C1/C=CN(Cc2ccccc2)C=N1 | -6
Cc1ccc(C)c(/C(O)=C2\C(=O)C(=O)N(Cc3cccnc3)C2c2cccnc2)c1 (stereo not drawn) | 9
Cc1cccc(NC(=O)CN2C(=O)N/C(=C/c3ccc(C)o3)C2=O)c1 | 10
Cc1ccc(CNC(=O)C2CCCN(S(=O)(=O)c3c(C)noc3C)C2)cc1 (stereo not drawn) | 114
O=C(N=C1N=C2C=CC=CN2Cc2ccccc21)c1ccc(S(=O)(=O)N2CCOCC2)cc1 | -6
CCOC(=O)c1c(NC(=S)Nc2ccccc2)sc2c1CCN(CCc1ccccc1)C2 | 233*
Cn1c(=O)oc2cc(S(=O)(=O)NCCC(=O)N3CCc4ccccc4C3)ccc21 | 8
CCOC(=O)c1c(-c2ccc(C)cc2)csc1NC(=O)C1CCCO1 (stereo not drawn) | -2
Cc1ccc(CN(C)CC(=O)Nc2ccc3c(c2)CCC3)cc1 | 0
COc1ccc(NS(=O)(=O)c2cc(NC(=O)c3cccc(OCc4c(C)noc4C)c3)ccc2OC)cc1 | 0
CCSc1nnc(-c2ccccc2NC(C)=O)c(=O)[nH]1 | -71
COc1ccc(-n2c(C)cc(/C=C3\SC(=S)N(Cc4ccco4)C3=O)c2C)cc1 | 245*
SMILES | Insulin prom act
COc1cc(C(=O)NCCC(=O)NCCCN2CCCCC2)cc(OC)c1OC | 227
O=C1NCCN1C(=O)N(c1ccccc1)c1ccccc1 | 3
N#C/C(=C\Nc1ccccc1SC(F)(F)F)c1nc(-c2ccccc2)cs1 | 4
CC1SC(c2ccc(Cl)cc2)NC1=O (stereo not drawn) | 444*
COc1cccc(-n2nnc3c(=O)n(CC(=O)N4CCCc5ccccc54)cnc32)c1 | 6
COc1cccc2c(=O)cc(C)n(CC(=O)Nc3cccc(C)c3)c12 | -64
O=C(c1ccccc1-c1ccccc1)N1CCCC1 | 520*
Cn1cc(CN2CCCC(CO)(Cc3ccccc3)C2)cn1 (stereo not drawn) | -7
CC(C)c1c(O)c2c(n(-c3ccccc3)c1=O)CCCC2 | 0
CCOC(=O)CNC(=S)N(Cc1ccccc1)Cc1cccnc1 | 7
CC1=NN(C(=O)COc2ccc(C)c(C)c2)C(O)(c2ccc(Cl)cc2)C1 (stereo not drawn) | -8
C(=C1/CCCC2=C1Nc1ncnn1C2c1ccccc1)/c1ccccc1 (stereo not drawn) | -73
Nc1nonc1NC(=O)CSc1nc2ccccc2s1 | 4
O=C(c1ccccc1F)N1CCCC(c2ccccc2)C1 (stereo not drawn) | 3
N#C/C(=C/c1ccc(-c2ccc(S(N)(=O)=O)cc2)o1)c1nc2ccccc2s1 | 257*
Cn1c(=O)c(-c2ccccc2)nc2ccccc21 | 328
CCc1ccc(C2=NN(CCC(=O)NC(C)CCc3ccccc3)C(=O)CC2)cc1 (stereo not drawn) | 107
Cc1c(N(C(=O)CNC(=O)c2ccccc2)C2(C(=O)NC3CCCCC3)CCCCC2)c(=O)n(-c2ccccc2)n1C | 147
CCc1noc(C)c1C(=O)Nc1nc(-c2ccc(Cl)cc2Cl)cs1 | -7
Cc1occc1-c1nnc(SCc2nnc(-c3ccc(Cl)cc3)o2)n1C | -30
COc1ccc(CCNC(=O)C2CCN(S(=O)(=O)N3CCC4(CC3)OCCO4)CC2)cc1OC | 0
Cc1cc(NC(=O)CCC(=O)N(c2ccccc2)C(C(=O)NC2CCCC2)c2cccs2)no1 (stereo not drawn) | 118
O=C(NC1CC2CCC(C1)N2C(=O)NCc1ccccc1)NC12CC3CC(CC(C3)C1)C2 (stereo not drawn) | -3
CCOC(=O)c1c(C)n2c3c(cc(C)cc13)CCC2 | 0
CCc1cccc2cc3c(N)c(C(=O)Nc4ccc(S(=O)(=O)N5CCCC5)cc4)sc3nc12 | 203*
SMILES | Insulin prom act
CC(=O)Nc1sc(/C(C#N)=C/c2ccc(Cl)c(Cl)c2)nc1-c1ccc(C)cc1 | 223*
CCCCc1c(O)nc(SCC(=O)NC(C)(C)C)n(-c2ccccc2C)c1=O | 5
COC(=O)c1ccncc1C(=O)Nc1ccc(F)cc1 | -7
CCn1c(NC(=O)c2ccc(C)cc2)c2ccccc2nc1=O | -9
O=C1CCCC(=O)N1c1ccc(O)cc1 | 267*
CC(=O)N1CCCc2cc(S(=O)(=O)N3CCC(C)CC3)ccc21 | 0
COc1cc(S(=O)(=O)NCC2OCCc3ccccc32)ccc1-n1cnnn1 (stereo not drawn) | 3
CCc1cccc(NC(=S)N(CCCN2CCOCC2)C(C)c2cc3cccc(OC)c3o2)c1 (stereo not drawn) | 7
CC(C)CC(=O)n1sc(NC(=O)c2ccccc2)nc1=O | 7
CCCSc1nnc(Cn2c(=O)sc3ccccc32)n1C | -25
Cc1ccc(N/C(C(Cl)=C(Cl)Cl)=C(/Cl)[N+](=O)[O-])c(C)c1 | -8
O=C(c1ccccc1)N1CCc2ccccc21 | 0
CCCCCNC(=O)c1cc(S(=O)(=O)N2CCCCC2)ccc1F | 254*
CCc1ccc(-c2nnn(CCC(=O)OC)n2)cc1 | -6
Cn1c(SCC(=O)NCc2ccco2)nnc1-c1ccccc1 | 437*
C/C(=N\NC(=O)c1c(C)nc2ccccn12)c1ccco1 | -73
Cn1c(=O)c2cc(S(=O)(=O)N3CCC(c4ccccc4)CC3)ccc2n(C)c1=O | 6
CN1CCN(C(=O)CCC(=O)c2ccc(F)cc2)CC1 | -8
CCCCN(C(=O)Cn1nnc2ccccc21)C(C(=O)NCCOC)c1ccccc1 (stereo not drawn) | 219
CCn1c(CC(=O)Nc2ccc(C)cc2)nnc1SCC(=O)N1CCN(c2ccccc2)CC1 | 188
CC(CN1CCCCC1)C(=O)NN (stereo not drawn) | -7
CCNC(=O)CC1C(=O)N(c2ccc(F)cc2)C(=O)N1CCc1ccc(OC)cc1 (stereo not drawn) | 154*
N#C/C(=C/c1ccc(-c2ccccc2)o1)c1nc(-c2cccs2)cs1 | 456*
CCc1nnc(NS(=O)(=O)c2ccc(NC(=O)/C=C/c3ccc(F)cc3)cc2)s1 | 275*
Cc1ccc(C(C(=O)NC2CCCC2)N(C(=O)Cc2cccs2)c2ccc(C)c(C)c2)o1 (stereo not drawn) | 8
SMILES | Insulin prom act
O=C1c2ccccc2C(=O)N1CCCc1c[nH]c2ccc(Cl)cc12 | 106
Cc1ccc(N(CC(=O)NCCSc2ccccn2)S(=O)(=O)c2ccc(F)cc2)cc1 | 171
Cc1cc(C)n(-c2cc(C)c(C)cc2Br)n1 | 132*
O=C(NCC(c1cccnc1)N1CCOCC1)NC1CCCCC1 (stereo not drawn) | 7
CCc1noc(C)c1C(=O)Nc1nc(-c2ccc(Cl)cc2Cl)c(C)s1 | 5
CN1OC(COC(=O)c2ccc(Cl)cc2Cl)CC1c1ccccc1 (stereo not drawn) | 3
O=C1c2ccccc2NC(c2cccnc2)N1c1ccccc1F (stereo not drawn) | 0
O=C1CN(C(=O)COC(=O)CCC(=O)c2ccc3c(c2)OCCO3)c2ccccc2N1 | 9
